{"data": "Experimental data gathered from unrelated publications", "note": "Each line is one published result; the experiments were not run side by side."}
{"SMILES": "Clc1ccc(-c2nc3ccccc3[nH]2)cc1Cl", "cell line": "MCF7", "assay": "cell growth or viability, MTT", "conditions": "48 h", "IC50 [µM]": 11.1}
{"SMILES": "O=C(/C=C/c1ccc(O)c(O)c1)O[C@@H]1C[C@](O)(C(=O)O)C[C@@H](O)[C@H]1O", "cell line": "HEp-2", "assay": "cell growth or viability, WST-1", "conditions": "48 h", "IC50 [µM]": 5.1}
{"SMILES": "O=C(/C=C/c1ccc2c(=O)n(CC3CCCCC3)cnc2c1)NO", "cell line": "SW-620", "assay": "cell growth or viability, SRB", "conditions": "48 h", "IC50 [µM]": 1.44}
{"SMILES": "CC(C)[C@H](N)C(=O)N1CCC[C@H]1B(O)O", "cell line": "NOMO-1", "assay": "cell growth or viability, ATP luminescence", "conditions": "48 h", "IC50 [µM]": 0.165}
{"SMILES": "CCCn1cnc2ccc(/C=C/C(=O)NO)cc2c1=O", "cell line": "SW-620", "assay": "cell growth or viability, SRB", "conditions": "48 h", "IC50 [µM]": 2.7}
{"SMILES": "CC(NCCc1ccc(O)cc1)C(O)c1ccc(O)cc1 (stereo not drawn)", "cell line": "THP-1", "assay": "TNF-α release, inhibitor", "conditions": "17 h, LPS-stimulated", "IC50 [µM]": 3.5}
{"SMILES": "CCCCc1ccc2[nH]c(NC(=O)OC)nc2c1", "cell line": "FaDu", "assay": "cell growth or viability", "conditions": "72 h", "IC50 [µM]": 0.153}
{"SMILES": "CC(C)[C@H](N)c1nc2cc(-c3ccncc3F)sc2c(=O)[nH]1", "cell line": "CAPAN-1", "assay": "cell growth or viability, MTT", "IC50 [µM]": 0.049}
{"SMILES": "CC(=O)O[C@H]1C(=O)[C@@]2(C)[C@H]([C@H](OC(=O)c3ccccc3)[C@]3(O)C[C@H](OC(=O)[C@H](O)[C@@H](NC(=O)c4ccccc4)c4ccccc4)C(C)=C1C3(C)C)[C@]1(OC(C)=O)CO[C@@H]1C[C@@H]2O", "cell line": "MCF7", "assay": "cell growth or viability, MTT", "IC50 [µM]": 2.35}
{"SMILES": "COc1ccc(C(=O)O[C@@H]2CN3Cc4c(cc5c(c4OC)OCO5)[C@@]24C=C[C@H](OC)C[C@@H]34)cc1OC", "cell line": "SAOS-2", "assay": "cell growth or viability, WST-1", "IC50 [µM]": 2.1}
{"SMILES": "CCCC1(C)C(C#N)(C#N)C1(C#N)C#N", "cell line": "THP-1", "assay": "TNF-α release, inhibitor", "conditions": "17 h, LPS-stimulated", "IC50 [µM]": 1.15}
{"SMILES": "O=[N+]([O-])c1cccc(-c2nc3ccccc3[nH]2)c1", "cell line": "MCF7", "assay": "cell growth or viability, MTT", "conditions": "48 h", "IC50 [µM]": 24.4}
{"SMILES": "O=Cc1ccc(CO)o1", "cell line": "HEp-2", "assay": "cell growth or viability, WST-1", "conditions": "48 h", "IC50 [µM]": 78.9}
{"SMILES": "CNC[C@H](O)c1ccc(O)c(O)c1", "cell line": "THP-1", "assay": "TNF-α release, inhibitor", "conditions": "17 h, LPS-stimulated", "IC50 [µM]": 0.07}
{"SMILES": "CN1C(=O)c2cc(C(N)=O)nc3c(N)c(Cl)c(N)c1c23", "cell line": "Calu-3", "assay": "cell growth or viability", "IC50 [µM]": 17.6}
{"SMILES": "COc1cc(Nc2nccc(-c3cnn4nc(OC)ccc34)n2)cc(C(F)(F)F)c1", "cell line": "J82", "assay": "cell growth or viability, ATP luminescence", "IC50 [µM]": 0.85}
{"SMILES": "NCCc1ccc(O)c(O)c1", "cell line": "FaDu", "assay": "cell growth or viability", "conditions": "72 h", "IC50 [µM]": "> 20"}
{"SMILES": "COc1c(C)c(OS(=O)(=O)c2ccc3ccccc3c2)c(C)c(OS(=O)(=O)c2ccc3ccccc3c2)c1C(=O)/C=C/c1ccccc1", "cell line": "FaDu", "assay": "cell growth or viability, SRB", "conditions": "72 h", "IC50 [µM]": "> 50"}
{"SMILES": "CCN(CC)CCOC(=O)C1(c2ccc([N+](=O)[O-])cc2)CCCC1", "cell line": "FaDu", "assay": "cell growth or viability", "conditions": "72 h", "IC50 [µM]": "> 20"}
{"SMILES": "CC(C)C[C@H](NC(=O)[C@H](Cc1ccccc1)NC(=O)c1cnccn1)B(O)O", "cell line": "SK-MEL3", "assay": "cell growth or viability, ATP luminescence", "IC50 [µM]": 0.0099}
{"SMILES": "Clc1ccc(N2CCN(Cc3c[nH]c4ncccc34)CC2)cc1", "cell line": "FaDu", "assay": "cell growth or viability", "conditions": "72 h", "IC50 [µM]": "> 20"}
{"SMILES": "Nc1ccn([C@@H]2O[C@H](CO)[C@@H](O)C2(F)F)c(=O)n1", "cell line": "Panc02", "assay": "cell growth or viability, CCK-8", "conditions": "72 h", "IC50 [µM]": 0.0341}
{"SMILES": "c1ccc2c(-c3nc4ccccc4[nH]3)c3ccccc3cc2c1", "cell line": "MCF7", "assay": "cell growth or viability, MTT", "conditions": "48 h", "IC50 [µM]": 13.2}
{"SMILES": "Nc1nc(Nc2ccccc2)nc2c1ncn2[C@@H]1O[C@H](CO)[C@@H](O)[C@H]1O", "cell line": "FaDu", "assay": "cell growth or viability", "conditions": "72 h", "IC50 [µM]": "> 20"}
